Measured values as given in ChEMBL document CHEMBL1157326, “Nortriterpenoids from Schisandra lancifolia” (J Nat Prod, 2006).
Values after ≈ are worked out from the molar mass of the structure shown.

How the values were obtained:
[1] = test system: Human immunodeficiency virus 1; assay: Antiviral activity against HIV1 3B in human C8166 cells assessed as inhibition of virus-induced cytopathic effect; type: functional, organism-based; details: Human immunodeficiency virus 1, 3B
Summary of the method: (§1)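 C8166 cells were used for both assays, with AZT as the positive control. Protection from HIV-1 cytopathic effect gave the EC50, and MTT viability on the same cells, run in parallel, gave the CC50.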

[2] = Selectivity index, CC50 for human C8166 cells to EC50 for HIV1 3B; type: toxicity, cell-based; details: read-out: Ratio CC50/EC50
Summary of the method: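 The ratio is built from a CC50 (MTT viability of C8166 cells) and an EC50 (inhibition of HIV-1 cytopathic effect in C8166 cells), both determined in parallel.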

[3] = Cytotoxicity against human C8166 cells by MTT method; type: cell-based; summary of the method: as §1

EC50 [1] [µg/mL]	Structure (SMILES)	selectivity ratio [2]	CC50 [3] [µg/mL]
100 (≈ 178 µM)	C[C@@H]1C(=O)[C@@]2(C)CC[C@]34C[C@]56OC(=O)C[C@H]5OC(C)(C)[C@@H]6C[C@H](O)[C@H]3C(=O)[C@@]3(O[C@H]5[C@H](OC(=O)[C@]5(C)O)[C@@H]1[C@H]32)O4 [LANCIFODILACTONE L]	> 2	> 200
77.6 (≈ 143 µM)	C[C@@H]1C(=O)[C@@]2(C)CC[C@]34C[C@]56OC(=O)C[C@H]5OC(C)(C)[C@@H]6CC=C3C(=O)[C@@]3(O[C@H]5[C@H](OC(=O)[C@]5(C)O)[C@@H]1[C@H]32)O4 [LANCIFODILACTONE N]	2.4	186 (≈ 343 µM)

Further lines, the molecule ahead of its results:

Structure (SMILES)	EC50 [1] [µg/mL]	selectivity ratio [2]	CC50 [3] [µg/mL]
CC1=C[C@@H]([C@H]2[C@H](C)C(=O)[C@@]3(C)CC[C@]45C[C@]67OC(=O)C[C@H]6OC(C)(C)[C@@H]7CC=C4C(=O)[C@@](O)(O5)[C@@H]23)OC1=O [LANCIFODILACTONE K]	78.5 (≈ 149 µM)	> 2.55	> 200
CC(=O)O[C@H]1C[C@H]2C(C)(C)O[C@@H]3CC(=O)O[C@@]32C[C@]23CC[C@]4(C)C(=O)[C@@H](C)[C@H]([C@@H]5C=C(C)C(=O)O5)[C@@H]4[C@](O)(O2)C(=O)[C@H]13 [LANCIFODILACTONE J]	88.3 (≈ 151 µM)	> 2.26	> 200
CC1=C[C@@H]([C@H]2[C@H](C)C(=O)[C@@]3(C)CC[C@]45C[C@]67OC(=O)C[C@H]6OC(C)(C)[C@@H]7C[C@H](O)[C@H]4C(=O)[C@@](O)(O5)[C@@H]23)OC1=O [LANCIFODILACTONE I]	96.4 (≈ 177 µM)	> 2.08	> 200
CC1=C2[C@H]3OC(=O)[C@@H](C)[C@H]3O[C@]34O[C@@]5(CC[C@](C)(C1=O)[C@H]23)C[C@]12OC(=O)C[C@H]1OC(C)(C)[C@@H]2C[C@H](O)[C@H]5C4=O [LANCIFODILACTONE M]	76.6 (≈ 141 µM)	> 2.61	> 200
Cc1cn([C@H]2C[C@H](N=[N+]=[N-])[C@@H](CO)O2)c(=O)[nH]c1=O [ZIDOVUDINE]	0.0033 (≈ 0.0123 µM)	> 60600	> 200
